According to ChEMBL document CHEMBL3769384, “Discovery of Tetrahydropyrazolopyridine as Sphingosine 1-Phosphate Receptor 3 (S1P3)-Sparing S1P1 Agonists Active at Low Oral Doses” (J Med Chem, 2016):

Assays:
[1] = Clearance in CD rat at 1 mg/kg, iv after 24 hrs by LC-MS/MS analysis; assay type: ADME, organism-based; settings: in vivo
How it was run: (§1)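 Male animals (CD rat and Beagle dog, n=3; CD1 mouse, n=5) given a 1 h i.v. infusion at 1 mg/kg. Vehicle: DMSO:10% Kleptose HPB in saline (2%:98% v/v), 0.2 mg/mL. Serial blood sampled up to 24 h and assayed by LC-MS/MS. Values from non-compartmental analysis, mean ± SD.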

[2] = Solubility of compound in FaSSIF at pH 6.5 after 24 hrs; assay type: physicochemical
[3] = Volume of distribution at steady state in CD1 mouse at 1 mg/kg, iv after 24 hrs by LC-MS/MS analysis; assay type: ADME, organism-based; settings: in vivo, read-out: Vdss
How it was run: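 Male CD1 mice with a jugular vein cannula got a 1 h IV infusion at 1 mg/kg, dosed at 0.2 mg/mL in DMSO:10% w/v Kleptose HPB in saline (2%:98% v/v). Serial tail-vein blood (ca. 25 µL) was taken up to 24 h and assayed against calibration standards in control blood. Non-compartmental analysis was used; n=5, mean ± SD.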

[4] = Oral bioavailability in CD1 mouse at 3 mg/kg after 24 hrs by LC-MS/MS analysis; assay type: ADME, organism-based; settings: in vivo
How it was run: (§2)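 Oral dose as a suspension in 1% methylcellulose: CD rat 3 mg/kg (2 rats, crossover after i.v.), Beagle dog 2 mg/kg (fasted, crossover after i.v.), CD1 mouse 3 mg/kg by gavage (n=4). Blood sampled up to 24 h and assayed by LC-MS/MS. Bioavailability was referenced to the 1 h i.v. infusion at 1 mg/kg, by non-compartmental analysis.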

[5] = Solubility of compound in simulated gastric fluid at pH 1.6 after 24 hrs; assay type: ADME
[6] = Oral bioavailability in CD rat at 3 mg/kg after 24 hrs by LC-MS/MS analysis; assay type: ADME, organism-based; settings: in vivo; how it was run: as §2
[7] = Half life in CD rat at 1 mg/kg, iv after 24 hrs by LC-MS/MS analysis; assay type: ADME, organism-based; settings: in vivo; how it was run: as §1
[8] = Clearance in CD1 mouse at 1 mg/kg, iv after 24 hrs by LC-MS/MS analysis; assay type: ADME, organism-based; settings: in vivo; how it was run: as §1
[9] = Volume of distribution at steady state in CD rat at 1 mg/kg, iv after 24 hrs by LC-MS/MS analysis; assay type: ADME, organism-based; settings: in vivo, read-out: Vdss; how it was run: as §1
[10] = Half life in CD1 mouse at 1 mg/kg, iv after 24 hrs by LC-MS/MS analysis; assay type: ADME, organism-based; settings: in vivo; how it was run: as §1
[11] = Solubility of compound in FeSSIF at pH 6.5 after 24 hrs; assay type: physicochemical
[12] = Clearance in beagle dog at 1 mg/kg, iv after 24 hrs by LC-MS/MS analysis; assay type: ADME, organism-based, Canis lupus familiaris; settings: in vivo; how it was run: as §1
[13] = Half life in beagle dog at 1 mg/kg, iv after 24 hrs by LC-MS/MS analysis; assay type: ADME, organism-based, Canis lupus familiaris; settings: in vivo; how it was run: as §1
[14] = Volume of distribution at steady state in beagle dog at 1 mg/kg, iv after 24 hrs by LC-MS/MS analysis; assay type: ADME, organism-based, Canis lupus familiaris; settings: in vivo, read-out: Vdss
How it was run: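 Three fasted male Beagle dogs got a 1 h IV infusion at 1 mg/kg, dosed at 0.2 mg/mL in DMSO:10% w/v Kleptose HPB in saline (2%:98% v/v). Blood went into K-EDTA tubes predose to 24 h, from a cephalic cannula to 2 h and by jugular venepuncture after. Analysis was LC-MS/MS (LLQ 1 ng/mL) with non-compartmental parameters; mean n=3 ± SD.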

[15] = Oral bioavailability in beagle dog at 2 mg/kg 24 hrs by LC-MS/MS analysis; assay type: ADME, organism-based, Canis lupus familiaris; settings: in vivo; how it was run: as §2

For `Cc1c2c(nn1-c1nnc(-c3ccc(OC(C)C)c(Cl)c3)s1)CCN(CCC(=O)O)C2.O=C(O)C(F)(F)F`, the clearance [1] was 24 mL/min/kg, the solubility at 24 h [2] was 3 µg/mL and the Vd [3] was 3.3 L/kg. It also gave a bioavailability [4] of 79%, a solubility at 24 h [5] of 37 µg/mL and a bioavailability [6] of 48%. For the same compound, the half-life [7] was 4.4 h, the clearance [8] was 16 mL/min/kg and the Vd [9] was 3.7 L/kg. It also gave a half-life [10] of 3.8 h and a solubility at 24 h [11] of 4 µg/mL.

With `Cc1c2c(nn1-c1nnc(-c3ccc(OC(C)C)c(Cl)c3)s1)CCN(CCC(=O)O)C2.Cl` the clearance [12] was 33 mL/min/kg, the solubility at 24 h [2] was 16 µg/mL and the solubility at 24 h [5] was 7 µg/mL. It also gave a half-life [13] of 6.5 h, a Vd [14] of 5.3 L/kg and a bioavailability [15] of 44%. The solubility at 24 h [11] was 46 µg/mL.
